Reference: ChEMBL document CHEMBL1817581, “Synthesis, antibacterial evaluation and QSAR studies of 7-[4-(5-aryl-1,3,4-oxadiazole-2-yl)piperazinyl] quinolone derivatives” (2011)

How the values were obtained:
[1] = system: Escherichia coli; assay: Antibacterial activity against Escherichia coli MTCC 739 after 24 hrs by NCCLS M7-A6 serial dilution method; assay type: functional
Outline: (§1)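 Two-fold tube dilution in culture medium; compounds dissolved in DMSO and diluted to final concentrations starting from 10 μg/ml until MIC reached. Incubated 24 h at 30 °C. MIC taken as the lowest concentration completely inhibiting growth, reported as pMIC (negative log of molar MIC). Medium plus DMSO was the negative control, ciprofloxacin the positive control. Run in triplicate.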

[2] = system: Staphylococcus aureus; assay: Antibacterial activity against Staphylococcus aureus subsp. aureus MTCC 1430 after 24 hrs by NCCLS M7-A6 serial dilution method; assay type: functional; outline: as §1
[3] = system: Bacillus subtilis; assay: Antibacterial activity against Bacillus subtilis MTCC 2423 after 24 hrs by NCCLS M7-A6 serial dilution method; parameters: unit not given here

SMILES	-logMIC [1]	-logMIC [2]	-logMIC [3]
CCn1cc(C(=O)O)c(=O)c2cc(F)c(N3CCN(c4nnc(-c5ccccc5)o4)CC3)cc21	2.65	2.58	2.58
O=C(O)c1cn(C2CC2)c2cc(N3CCN(c4nnc(-c5cccc([N+](=O)[O-])c5)o4)CC3)c(F)cc2c1=O	2.17	2.24	2.28
COc1c(N2CCN(c3nnc(-c4ccc([N+](=O)[O-])cc4)o3)C(C)C2)c(F)cc2c(=O)c(C(=O)O)cn(C3CC3)c12 (stereo unspecified)	3.24	3.61	3.11
CCn1cc(C(=O)O)c(=O)c2cc(F)c(N3CCN(c4nnc(-c5ccc([N+](=O)[O-])c([N+](=O)[O-])c5)o4)CC3)cc21	3.63	3.24	3.87
COc1ccc(-c2nnc(N3CCN(c4cc5c(cc4F)c(=O)c(C(=O)O)cn5C4CC4)CC3)o2)cc1	3.2	3.12	3.09
COc1ccc(-c2nnc(N3CCN(c4c(F)cc5c(=O)c(C(=O)O)cn(C6CC6)c5c4OC)CC3C)o2)cc1OC (stereo unspecified)	3.27	3.36	3.27
CCn1cc(C(=O)O)c(=O)c2cc(F)c(N3CCN(c4nnc(-c5ccccc5Cl)o4)CC3)cc21	3.6	3.21	3.21
O=C(O)c1cn(C2CC2)c2cc(N3CCN(c4nnc(-c5ccccc5)o4)CC3)c(F)cc2c1=O	3.22	3.26	3.87
COc1c(N2CCN(c3nnc(-c4cccc([N+](=O)[O-])c4)o3)C(C)C2)c(F)cc2c(=O)c(C(=O)O)cn(C3CC3)c12 (stereo unspecified)	3.55	3.25	3.55
CCn1cc(C(=O)O)c(=O)c2cc(F)c(N3CCN(c4nnc(-c5ccc([N+](=O)[O-])cc5)o4)CC3)cc21	3.24	3.63	3.63
O=C(O)c1cn(C2CC2)c2cc(N3CCN(c4nnc(-c5ccc([N+](=O)[O-])c([N+](=O)[O-])c5)o4)CC3)c(F)cc2c1=O	3.65	2.95	3.25
COc1ccc(-c2nnc(N3CCN(c4c(F)cc5c(=O)c(C(=O)O)cn(C6CC6)c5c4OC)CC3C)o2)cc1 (stereo unspecified)	3.07	3.17	3.09
CCn1cc(C(=O)O)c(=O)c2cc(F)c(N3CCN(c4nnc(-c5ccc(OC)c(OC)c5)o4)CC3)cc21	2.68	2.43	2.43
O=C(O)c1cn(C2CC2)c2cc(N3CCN(c4nnc(-c5ccccc5Cl)o4)CC3)c(F)cc2c1=O	2.43	2.43	2.38
COc1c(N2CCN(c3nnc(-c4ccccc4)o3)C(C)C2)c(F)cc2c(=O)c(C(=O)O)cn(C3CC3)c12 (stereo unspecified)	2.94	3.62	3.54
CCn1cc(C(=O)O)c(=O)c2cc(F)c(N3CCN(c4nnc(-c5cccc([N+](=O)[O-])c5)o4)CC3)cc21	2.69	2.84	2.84
O=C(O)c1cn(C2CC2)c2cc(N3CCN(c4nnc(-c5ccc([N+](=O)[O-])cc5)o4)CC3)c(F)cc2c1=O	2.32	2.63	2.32
COc1c(N2CCN(c3nnc(-c4ccc([N+](=O)[O-])c([N+](=O)[O-])c4)o3)C(C)C2)c(F)cc2c(=O)c(C(=O)O)cn(C3CC3)c12 (stereo unspecified)	3.66	2.64	2.96
CCn1cc(C(=O)O)c(=O)c2cc(F)c(N3CCN(c4nnc(-c5ccc(OC)cc5)o4)CC3)cc21	3.5	3.2	3.2
COc1ccc(-c2nnc(N3CCN(c4cc5c(cc4F)c(=O)c(C(=O)O)cn5C4CC4)CC3)o2)cc1OC	2.67	2.91	2.67
COc1c(N2CCN(c3nnc(-c4ccccc4Cl)o3)C(C)C2)c(F)cc2c(=O)c(C(=O)O)cn(C3CC3)c12 (stereo unspecified)	3.17	3.24	3.24
O=C(O)c1cn(C2CC2)c2cc(N3CCNCC3)c(F)cc2c1=O [CIPROFLOXACIN]	3.52	3.16	3.16
